# Measurements reported in ChEMBL document CHEMBL3399995, “Synthesis and biological evaluation of benzimidazole acridine derivatives as potential DNA-binding and apoptosis-inducing agents” (Bioorg Med Chem, 2015).
# The source made the active and inactive calls. No cut-off for these calls is given here.
# Key:
# HepG2 = experiment: Antiproliferative activity against human HepG2 cells after 48 hrs by MTT assay; format: functional, cell-based; conditions: HepG2, 48 h
# How it was run: (§1)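 Cells were grown at 37 °C in 5% CO₂ with 10% FBS, penicillin and streptomycin. Media were IMDM for K562; DMEM for HepG-2, A-375, U-118 MG and A172; RPMI 1640 for CNE-2 and HeLa; MEM-EBSS for U251. MTT (5 mg/mL) was added for 4 h at 37 °C, formazan dissolved in DMSO, and A490 read. IC50 is the concentration giving 50% growth inhibition.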
# [1] = target: T1, DNA topoisomerase 1 (Homo sapiens) (UniProt P11387); experiment: Inhibition of recombinant human DNA topoisomerase 1 assessed as relaxation of plasmid DNA pBR322 at 50 uM by agarose gel electrophoresis
# T1 sequence (whole entry): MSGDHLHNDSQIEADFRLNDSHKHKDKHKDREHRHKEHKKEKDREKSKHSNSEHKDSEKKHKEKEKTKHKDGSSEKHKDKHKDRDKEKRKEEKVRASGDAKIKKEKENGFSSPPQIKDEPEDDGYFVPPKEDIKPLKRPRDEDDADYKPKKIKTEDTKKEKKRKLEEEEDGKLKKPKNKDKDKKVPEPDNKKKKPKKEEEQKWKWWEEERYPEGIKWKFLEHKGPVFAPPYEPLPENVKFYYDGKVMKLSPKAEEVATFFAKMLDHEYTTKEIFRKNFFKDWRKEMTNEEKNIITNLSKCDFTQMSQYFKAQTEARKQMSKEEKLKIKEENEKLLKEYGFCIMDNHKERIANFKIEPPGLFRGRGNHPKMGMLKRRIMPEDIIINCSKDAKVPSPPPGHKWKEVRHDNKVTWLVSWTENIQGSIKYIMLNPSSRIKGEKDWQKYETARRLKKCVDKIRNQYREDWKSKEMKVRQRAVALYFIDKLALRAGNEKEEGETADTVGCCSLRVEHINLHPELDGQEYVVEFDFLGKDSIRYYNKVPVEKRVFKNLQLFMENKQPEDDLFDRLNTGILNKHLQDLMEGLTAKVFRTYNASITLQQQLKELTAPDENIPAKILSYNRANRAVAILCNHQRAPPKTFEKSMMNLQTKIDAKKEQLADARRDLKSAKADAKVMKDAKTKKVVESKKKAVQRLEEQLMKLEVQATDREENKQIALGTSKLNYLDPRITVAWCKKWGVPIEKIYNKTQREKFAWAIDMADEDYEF
# How it was run: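 pBR322 (100 ng) was incubated with 1.0 unit recombinant human topoisomerase I and compound (50 μM) at 37 °C for 30 min. Relaxation buffer was 35 mM Tris-HCl pH 8.0, 5 mM MgCl2, 72 mM KCl, 0.01% BSA, 2 mM spermidine, 5 mM DTT. Products were resolved on 1% agarose in TAE at 100 V for 25 min and stained with ethidium bromide.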
# K562 [2] = experiment: Antiproliferative activity against human K562 cells after 48 hrs by MTT assay; format: functional, cell-based; conditions: K562, 48 h; how it was run: as §1
# HeLa = experiment: Antiproliferative activity against human HeLa cells after 48 hrs by MTT assay; format: functional, cell-based; how it was run: as §1
# K562 [3] = experiment: Induction of apoptosis in human K562 cells assessed as late apoptotic or necrotic cells at 2.5 uM by annexin V-FITC/propidium iodide staining-based flow cytometry (reference value: 0.162%)
# Calf thymus DNA [4] = experiment: Binding affinity to calf thymus DNA after 3 mins by UV-vis absorption spectra analysis; format: nucleic-acid assay, Bos taurus
# How it was run: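 ct DNA titration of the compound (40 μM) in 10 mM Tris-HCl, 10 mM NaCl, pH 7.0, at [DNA]/[compound] 0–1.0, in a 1.0 cm quartz cell. Samples sat 3 min before UV-vis spectra were recorded. Kb was taken as the slope-to-intercept ratio of [DNA]/(εa−εf) plotted against [DNA].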
# K562 [5] = experiment: Induction of apoptosis in human K562 cells assessed as activation of caspase 7 at 10 uM after 48 hrs by Western blot analysis; format: functional, cell-based
# How it was run: (§2)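 K562 cells in 6 cm dishes were exposed to 1, 5 or 10 μM for 48 h, then lysed at 0 °C for 0.5 h and spun at 20,000 g for 10 min. Protein was measured by BCA. Lysates were run on 12% SDS-PAGE and transferred to PVDF. Membranes were blocked in 5% milk for 1 h, then given primary antibody overnight at 4 °C.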
# U-251 = experiment: Antiproliferative activity against human U251 cells after 48 hrs by MTT assay; format: functional, cell-based; conditions: U-251, 48 h; how it was run: as §1
# K562 [6] = experiment: Induction of apoptosis in human K562 cells assessed as necrotic cells at 2.5 uM by annexin V-FITC/propidium iodide staining-based flow cytometry (reference value: 0.203%); format: functional
# K562 [7] = experiment: Induction of apoptosis in human K562 cells assessed as viable cells at 10 uM by annexin V-FITC/propidium iodide staining-based flow cytometry (reference value: 98.9%); format: functional; conditions: read-out: Activity
# K562 [8] = experiment: Induction of apoptosis in human K562 cells assessed as activation of caspase 3 at 10 uM after 48 hrs by Western blot analysis; format: functional, cell-based; how it was run: as §2
# [9] = Antiproliferative activity against human A172 cells after 48 hrs by MTT assay; format: functional, cell-based; conditions: A 172, 48 h; how it was run: as §1
# K562 [10] = experiment: Induction of apoptosis in human K562 cells assessed as viable cells at 2.5 uM by annexin V-FITC/propidium iodide staining-based flow cytometry (reference value: 98.9%); format: functional; conditions: read-out: Activity
# K562 [11] = experiment: Induction of apoptosis in human K562 cells assessed as activation of caspase 9 at 10 uM after 48 hrs by Western blot analysis; format: functional, cell-based; how it was run: as §2
# [12] = Antiproliferative activity against human U118MG cells after 48 hrs by MTT assay; format: functional, cell-based; conditions: U-118-MG; how it was run: as §1
# K562 [13] = experiment: Induction of apoptosis in human K562 cells assessed as loss of mitochondrial membrane potential at 10 uM using JC-1 staining by fluorescence assay; format: functional, cell-based
# How it was run: (§3)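 Mitochondrial membrane potential in treated K562 cells (0, 2.5, 10 μM) was measured with a JC-1 kit. Red fluorescence marks high potential and green marks low. CCCP at 10 μM served as positive control.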
# K562 [14] = experiment: Induction of apoptosis in human K562 cells assessed as early apoptotic cells at 2.5 uM by annexin V-FITC/propidium iodide staining-based flow cytometry (reference value: 0.709%)
# Calf thymus DNA [15] = experiment: Binding affinity to calf thymus DNA after 3 mins by fluorescence absorption spectroscopy; format: nucleic-acid assay; conditions: Bos taurus
# How it was run: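 Fluorescence titration of the compound (3.75 μM final) in 10 mM Tris-HCl, 10 mM NaCl, pH 7.0, with ct DNA at 0, 1, 2, 3, 4 and 5 μM final. Samples sat 3 min before emission spectra were recorded. The binding constant came from the Stern-Volmer fit F0/F = 1 + K[Q], with [Q] the DNA concentration.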
# K562 [16] = experiment: Induction of apoptosis in human K562 cells assessed as necrotic cells at 10 uM by annexin V-FITC/propidium iodide staining-based flow cytometry (reference value: 0.203%); format: functional
# [17] = Antiproliferative activity against human CNE2 cells after 48 hrs by MTT assay; format: functional, cell-based; conditions: CNE-2, 48 h; how it was run: as §1
# K562 [18] = experiment: Induction of apoptosis in human K562 cells assessed as loss of mitochondrial membrane potential at 2.5 uM using JC-1 staining by fluorescence assay; format: functional, cell-based; how it was run: as §3
# K562 [19] = experiment: Induction of apoptosis in human K562 cells assessed as early apoptotic cells at 10 uM by annexin V-FITC/propidium iodide staining-based flow cytometry (reference value: 0.709%)
# K562 [20] = experiment: Induction of apoptosis in human K562 cells assessed as downregulation of Bcl-xL protein expression at 10 uM after 48 hrs by Western blot analysis; format: functional, cell-based; how it was run: as §2
# K562 [21] = experiment: Induction of apoptosis in human K562 cells assessed as PARP cleavage at 10 uM after 48 hrs by Western blot analysis; format: functional, cell-based; how it was run: as §2
# K562 [22] = experiment: Induction of apoptosis in human K562 cells assessed as apoptotic cells at 10 uM by annexin V-FITC/propidium iodide staining-based flow cytometry (reference value: 0.162%)
# A-375 = experiment: Antiproliferative activity against human A375 cells after 48 hrs by MTT assay; format: functional, cell-based; conditions: A-375, 48 h; how it was run: as §1
compound,measurement,setting,value
COc1ccc2c(NCc3nc4ccccc4[nH]3)c3ccccc3nc2c1,IC50,HepG2,15.4 µM
same,inhibition,[1],Active
same,IC50,K562 [2],15.2 µM
Clc1ccc2nc3ccccc3c(NCc3nc4ccccc4[nH]3)c2c1,IC50,HepG2,40.6 µM
same,inhibition,[1],Active
same,IC50,K562 [2],11.8 µM
COc1cccc2c(NCc3nc4ccccc4[nH]3)c3ccccc3nc12,IC50,HepG2,28.5 µM
same,inhibition,[1],Active
same,IC50,K562 [2],7.46 µM
Fc1cc2nc3ccccc3c(NCc3nc4ccccc4[nH]3)c2cc1F,IC50,HepG2,25.7 µM
same,inhibition,[1],Active
same,IC50,K562 [2],17.4 µM
c1ccc2[nH]c(CNc3c4ccccc4nc4ccccc34)nc2c1,IC50,HepG2,> 50 µM
same,inhibition,[1],Active
same,IC50,K562 [2],11.2 µM
CCCCc1ccc2nc3ccccc3c(NCc3nc4ccccc4[nH]3)c2c1,IC50,HeLa,2.76 µM
same,late apoptotic or necrotic cells at 2.5 µM,K562 [3],1.27%
same,Kb,Calf thymus DNA [4],1.88 ×10⁵ /M
same,Activity,K562 [5],Active
same,IC50,U-251,2.39 µM
same,Activity,K562 [6],0.55%
same,viability at 10 µM,K562 [7],30.8%
same,Activity,K562 [8],Active
same,IC50,[9],2.86 µM
same,viability at 2.5 µM,K562 [10],83.3%
same,Activity,K562 [11],Active
same,IC50,[12],1.98 µM
same,Activity,K562 [13],Active
same,early apoptotic cells at 2.5 µM,K562 [14],14.9%
same,Activity,Calf thymus DNA [15],Active
same,Activity,K562 [16],1.37%
same,IC50,[17],2.62 µM
same,Activity,K562 [18],Active
same,IC50,HepG2,8.11 µM
same,early apoptotic cells at 10 µM,K562 [19],57.3%
same,inhibition,[1],Active
same,Activity,K562 [20],Active
same,Activity,K562 [21],Active
same,IC50,K562 [2],2.68 µM
same,apoptotic cells at 10 µM,K562 [22],10.6%
same,IC50,A-375,3.2 µM
COc1cccc2c(Nc3nc4ccccc4[nH]3)c3ccccc3nc12,IC50,HepG2,6.32 µM
same,inhibition,[1],Active
same,IC50,K562 [2],7.2 µM
c1ccc2[nH]c(Nc3c4ccccc4nc4ccccc34)nc2c1,IC50,HepG2,4.01 µM
same,inhibition,[1],Active
same,IC50,K562 [2],> 50 µM
COc1ccc2nc3ccccc3c(Nc3nc4ccccc4[nH]3)c2c1,IC50,HepG2,4.53 µM
same,inhibition,[1],Active
same,IC50,K562 [2],8.63 µM
c1ccc2[nH]c(-c3ccc(Nc4c5ccccc5nc5ccccc45)cc3)nc2c1,IC50,HepG2,> 50 µM
same,inhibition,[1],Active
same,IC50,K562 [2],2.82 µM
Cc1ccc2c(NCc3nc4ccccc4[nH]3)c3ccccc3nc2c1,IC50,HepG2,32.6 µM
same,inhibition,[1],Active
same,IC50,K562 [2],25.1 µM
Fc1ccc2c(NCc3nc4ccccc4[nH]3)c3ccccc3nc2c1,IC50,HepG2,10.7 µM
same,inhibition,[1],Active
same,IC50,K562 [2],28.5 µM
Cc1cccc2c(NCc3nc4ccccc4[nH]3)c3ccccc3nc12,IC50,HepG2,> 50 µM
same,inhibition,[1],Active
same,IC50,K562 [2],42.6 µM
CCc1ccc2nc3ccccc3c(NCc3nc4ccccc4[nH]3)c2c1,IC50,HepG2,> 50 µM
same,inhibition,[1],Active
same,IC50,K562 [2],7.52 µM
Cc1ccc2nc3ccccc3c(NCc3nc4ccccc4[nH]3)c2c1,IC50,HepG2,38.8 µM
same,inhibition,[1],Active
same,IC50,K562 [2],12.3 µM
c1ccc2[nH]c(Sc3c4ccccc4nc4ccccc34)nc2c1,IC50,HepG2,> 50 µM
same,inhibition,[1],Active
same,IC50,K562 [2],14 µM
COc1ccc2nc3ccccc3c(NCc3nc4ccccc4[nH]3)c2c1,IC50,HepG2,8.92 µM
same,inhibition,[1],Active
same,IC50,K562 [2],4.68 µM
